Screens (PubChem)
The list is not random: actives were taken first. Their share in the collection is about 3.5%.
RGS4 inh: human RGS4 inhibition; hit rate 0.45% among 310,000; HEK293 M3R/RGS4 inducible, Fluo-4 calcium flux; stronger effect = higher value; triggered by carbachol at its EC20; B-score at 10 µM; P49798;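 active = B-score, a plate-corrected calcium signal, over three deviations above library mean, with baseline fluorescence within five deviations of library mean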;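 note: RGS4 expression induced by doxycycline in cells with stable M3 receptor; B-score is computed from the integrated fluorescence ratio over baseline after carbachol; higher B-score means a larger calcium signal and so more RGS4 inhibition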
Target sequence (P49798 whole entry, looked up): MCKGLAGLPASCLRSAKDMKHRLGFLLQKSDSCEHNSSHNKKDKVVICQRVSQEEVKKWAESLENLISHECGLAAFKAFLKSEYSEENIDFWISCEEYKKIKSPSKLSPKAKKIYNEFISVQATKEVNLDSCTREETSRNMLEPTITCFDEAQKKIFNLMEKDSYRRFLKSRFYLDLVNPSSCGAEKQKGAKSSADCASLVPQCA
RGS4 act: RGS4 potentiation or activation; HEK293 M3R/inducible RGS4, carbachol calcium flux Fluo4; stronger effect = lower value; B-score at 10 µM; hit rate 0.92% among 310,000; AID 463111;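 active = B-score of the integrated calcium signal more than 4 SD below the library mean, with starting fluorescence not abnormally high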;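 note: negative B-score means reduced calcium response which marks RGS4 activation or potentiation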
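System – HEK293 FlpIn-TREx cells, stable M3R, doxycycline-inducible RGS4 · Reagent – ECmax carbachol challenge · Times – compound preincubation 20 min at room temperature before agonist · Technique – Fluo4 fluorescence kinetic imaging of calcium · Measure – B score of integrated Fluo4 ratio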
MrgX1 ag: agonists of human MrgX1 receptor; B-score at 10 µM; Q96LB2; AID 588627; hit rate 0.44% among 310,000; MrgX1-HEK293 cells, Fluo-4 calcium fluorescence, agonist mode; stronger effect = higher value;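 active = calcium response B-score plate-corrected fluorescence ratio at least 3 library SD, with starting fluorescence B-score inside 5 SD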
Target sequence (Q96LB2 whole entry, looked up): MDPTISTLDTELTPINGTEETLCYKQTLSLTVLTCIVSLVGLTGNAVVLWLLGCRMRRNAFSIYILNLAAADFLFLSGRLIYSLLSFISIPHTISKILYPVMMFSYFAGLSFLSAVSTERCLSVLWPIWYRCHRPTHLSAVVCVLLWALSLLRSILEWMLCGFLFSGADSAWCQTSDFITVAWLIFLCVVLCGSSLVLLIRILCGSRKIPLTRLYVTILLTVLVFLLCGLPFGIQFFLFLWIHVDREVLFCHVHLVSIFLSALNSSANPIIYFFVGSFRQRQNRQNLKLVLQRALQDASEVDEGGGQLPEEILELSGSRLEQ
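times = overnight plating, then 30 min 37 °C plus 30 min room-temperature dye loading | assay system = stable human MrgX1 HEK293 cell line | input = fifteen thousand cells per well | signal = kinetic calcium dye fluorescence, Fluo-4 NW | dosing = compound delivered in addition one of three | read-out = B-scored fluorescence response ratio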
MrgX1 allo act: allosterically activates human MrgX1 receptor signaling; hit rate 0.63% among 310,000; AID 588675; B-score at 10 µM; Q96LB2; MrgX1-HEK293, Fluo-4 calcium flux, FDSS; stronger effect = higher value;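 active = plate-corrected calcium response at least 3 library SD above typical, normal starting fluorescence, not activating the receptor alone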;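 note: compound read alongside a low EC10 to EC30 dose of BAM8-22 agonist; peak minus trough fluorescence over baseline measured at the second addition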
MrgX1 antagonist: antagonists of human MrgX1 receptor | MRGX1-HEK293 calcium flux, Fluo-4, BAM8-22 antagonism; stronger effect = lower value | B-score at 10 µM | hit rate 1.3% among 310,000 | AID 588676;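 active = calcium-response B-score plate-corrected more than 3 library SD below zero, starting fluorescence within 5 deviations, no agonist response on first addition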;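 note: peak minus trough fluorescence over baseline after final BAM8-22 challenge near maximal dose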
Numbers without * were called inactive; i = inactive; nt = no result shown.

SMILES	RGS4 inh	RGS4 act	MrgX1 ag	MrgX1 allo act	MrgX1 antagonist
O=C(CF)NC(NC(=S)Nc1ccccc1O)C(Cl)(Cl)Cl (stereo not drawn)	i	i	i	i	i
Cc1c(C(=O)N2CCC3(CC2)OCCO3)oc2ccccc12	i	i	i	i	i
Cc1ccc(/C=C2/C(=O)NC(=O)N(Cc3ccc(F)cc3)C2=O)o1	11*	i	i	i	i
CC1CCC(C(C)C)C(OC(=O)Cn2c(COc3ccccc3)[n+](C)c3ccccc32)C1 (stereo not drawn)	i	-8*	i	i	-14*
CC/C(=N\N1CCCCCC1)c1c(O)n(-c2ccc(C)cc2)c(=O)[nH]c1=O	i	i	i	11*	i
COc1ccccc1Cn1c(SCC(=O)C(C)(C)C)nc2cc(C(=O)N3CCC4(CC3)OCCO4)ccc2c1=O	i	i	i	i	i
C=C(C)[C@@H]1C2C(=O)O[C@H]1[C@H]1OC(=O)[C@@]34OC3C[C@]2(O)[C@@]14C (stereo partly drawn)	nt	nt	i	i	-6.4*
C[C@H]1CC[C@@H]2N(C1)C[C@H]1[C@@H]3C[C@H]4[C@@H](CC(=O)[C@H]5C[C@@H](O)CC[C@@]54C)[C@@H]3CC[C@H]1[C@]2(C)O	i	i	i	i	i
CN(C)CC#CCC(O)(c1ccccc1)C1CCCC1 (stereo not drawn)	i	i	i	i	i
CCCCOc1ccc(CN2CCN(CCO)CC2)cc1	i	i	i	i	i
CCOC(=O)c1[nH]c2ccc(OC)cc2c1C(SCC(=O)O)c1ccc(C(F)(F)F)cc1 (stereo not drawn)	i	i	i	i	i
O=C1NC(=O)N(c2ccccc2)C(=O)/C1=C/c1coc2ccc(O)cc2c1=O	i	i	27*	i	i
COP(=O)(OC)C(NC(=O)C(C)(C)C)=C(Cl)Cl	i	i	i	i	-5.8*
Cn1c(O)c(/C=N/N2CCOCC2)c(=O)n(C)c1=S	i	i	i	i	i
CC(C)(C)n1c(O)c(C=Nc2ccc3c(c2)CCC3)c(=O)[nH]c1=O	i	-7.1*	i	i	i
COc1ccc(-c2n(-c3ccccn3)c3ccccc3[n+]2-c2ccccn2)cc1	i	i	nt	nt	nt
CN1CCN(CCOC2c3ccccc3CSc3ccc(Cl)cc32)CC1 (stereo not drawn)	i	i	i	i	-9.4*
O=C(C[N+]12CCC(CC1)C(C(O)(c1ccccc1)c1ccccc1)C2)c1ccc(Br)cc1 (stereo not drawn)	i	-10*	i	i	i
O=C1NC(=O)N(c2cccc(Br)c2)C(=O)/C1=C/c1ccsc1	i	i	i	i	i
Cc1cccc(-n2c(C)nc3ccc(Cl)cc3c2=O)c1	i	i	i	i	i
CCN(CCO)c1ccc(N=Cc2c(O)n(C)c(=S)[nH]c2=O)cc1	i	i	43*	i	i
COc1ccc(-n2c(/C=C/c3ccc(O)c(O)c3)nc3ccccc3c2=O)cc1	i	i	i	i	i
COc1ccc(-n2nc(C(=O)NCC(=O)N3CCC4(CC3)OCCO4)c3ccccc3c2=O)cc1Cl	i	i	i	i	i
O=C(c1ccc(Cl)cc1)C1CCCN(Cc2cccc3cccnc23)C1 (stereo not drawn)	i	-7.1*	i	i	i
Clc1ccc(OCC#CCN2CCCCCC2)cc1	i	-7*	i	i	i
SMILES	RGS4 inh	RGS4 act	MrgX1 ag	MrgX1 allo act	MrgX1 antagonist
CC/C(=N\NC(=O)c1ccccc1)c1c(O)n(C2CCCCC2)c(=O)[nH]c1=O	i	i	i	i	i
O=[N+]([O-])c1ccc(-[n+]2c(-c3ccccc3)cc(-c3ccccc3)cc2-c2ccccc2)cc1	i	i	i	8.4*	i
CCc1ccc(C2=NN(CCC(=O)N3CCC4(CC3)OCCO4)C(=O)CC2)cc1	i	i	i	i	i
Cc1cc(Oc2ccc(C(F)(F)F)cc2[N+](=O)[O-])c2c3c(c(=O)oc2c1)CCCC3	i	-7.4*	i	i	i
COc1ccc(NC(c2ccccc2)P(=O)(Oc2ccccc2)Oc2ccccc2)cc1 (stereo not drawn)	i	i	i	i	i
O=c1c2ccccc2[se]n1-c1ccccc1	i	i	40*	i	i
CC(C)=CCc1c(O)cc2c(c1O)C(=O)CC(c1ccc(O)cc1)O2 (stereo not drawn)	i	-7.2*	i	i	i
[O-]c1ccccc1-[n+]1c(-c2ccccc2)cc(-c2ccccc2)cc1-c1ccccc1	i	i	i	8.3*	i
O=C1C(=O)c2ccccc2-c2ccccc21	i	i	i	i	i
CCOc1cc2c(cc1OCC)-n1cccc1C(c1ccc(OC)cc1)NC2 (stereo not drawn)	i	i	i	i	-8.4*
COC(=O)C1=C(c2cc3ccccc3s2)C[C@@H]2CC[C@H]1N2C(=O)NCc1ccc(F)cc1	i	i	i	i	i
C[N+]12CCC(CC1)C(=C(c1ccccc1)c1ccccc1)C2	i	-8.8*	i	i	i
CC(C(=O)Nc1ccc(Br)cc1C(=O)c1ccccc1)N1CCOCC1 (stereo not drawn)	i	i	i	i	i
COc1ccc(-[n+]2c(-c3ccccc3)cc(-c3ccccc3)cc2-c2ccccc2)cc1	i	i	i	i	-4.9*
Cc1ccc(C[n+]2c(-c3ccc(C)cc3)cc(-c3ccc(C)cc3)cc2-c2ccc(C)cc2)cc1	i	-7.2*	i	i	-13*
Cc1cc(O)c2c(C)c(CC(=O)N3C[C@H]4C[C@@H](C3)c3cccc(=O)n3C4)c(=O)oc2c1	i	i	i	i	-5.2*
c1ccc(-c2[nH]c[n+](CC3CO3)c2-c2ccccc2)cc1 (stereo not drawn)	nt	nt	i	i	i
CC1Oc2cc3c(-c4c(O)cc(O)c5c(O)c6c(cc45)OC(C)C(C)C6=O)c(O)cc(O)c3c(O)c2C(=O)C1C (stereo not drawn)	i	i	i	i	-5.9*
O=C(c1ccc(Cl)cc1)C1CCCN(Cc2cccc3ncccc23)C1 (stereo not drawn)	i	i	i	i	i
